# Shown are actives, neighbours in structure and some others; about 2% of the full set was active somewhere.
# T cruzi inh = inhibitors of intracellular T. cruzi growth, primary screen, luminescence, NIH3T3 host cells; AID 1885, 2009; T. cruzi beta-gal in NIH3T3, 90 h; inhibition, % (concentration not given with the values); 300,000 compounds, 1.4% hits;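 active means mean inhibition across valid replicates above about 55%, limit read from the data; inconclusive means mean below that limit but half or more replicates reach it; inactive means mean below it, under half of replicates reach it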;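 further: signal also drops with host cell toxicity which is not excluded here; 0% = plate median of DMSO wells and 100% = zero luminescence signal; higher percent means less beta-gal luminescence so fewer parasites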
#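 Read-out: Parasite load inhibition, % | Test system: Mouse NIH/3T3 fibroblasts infected with β-gal-expressing T. cruzi Tulahuen C4 | Amount: 5,000 cells/well | Medium: DMEM, 2% fetal bovine serum | Signal: GalScreen β-gal luminescence, detergent lysis, 60 min | Timing: 3 h attach, ≥90 h co-culture | Also added: Tulahuen C4 trypomastigotes, 5000/well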
# AI-2 QS modul = Vibrio harveyi AI-2 quorum sensing modulators, primary screen, JMH597 strain, luminescence/OD600 ratio | Vibrio harveyi JMH597 AI-2 luminescence/OD600 ratio, 9 h; hits give low values; strain lacks LuxN and CqsS sensors; 0 = neutral-control median | activity change, % at 7.5 µM | 300,000 compounds, 0.4% hits; in the data active means activity change below about -75%, passing the limit was not always enough; inconclusive means no clear call, values can overlap the other calls;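 further: luminescence divided by OD600 gain over 9 h not by final OD600 alone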
# HIF act = HIF pathway transcriptional activators, primary screen, cell-based, U2OS HRE-luciferase, luminescence; U2OS HRE-luciferase reporter; normalized: DMSO 0%, desferrioxamine 100%; activation, % at 7.5 µM (by protocol); 300,000 compounds, 0.32% hits; AID 1910, 2009;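 active means mean activation of at least 10% of the iron chelator positive control signal, with at least half of replicates also reaching 10%; inconclusive means mean and replicate majority disagree about reaching 10%; inactive means mean and most replicates under 10%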
# ARNT-TACC3 inh = disruptors of ARNT/TACC3 protein interaction, primary screen, biochemical, AlphaScreen, single concentration; AlphaScreen His-ARNT PAS-B/GST-TACC3 binding, luminescence; TACC3 fragment carries E629A point mutation; inhibition, % at 9.99 µM; 390,000 compounds, 0.66% hits; AID 623870, 2012;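 active means mean inhibition of replicates at least 50% and at least half of replicates each reaching 50%; inconclusive means half or more replicates reach 50% but mean below 50%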;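 further: 0% = complete ARNT plus TACC3 wells and 100% = ARNT alone without TACC3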
# Starred values were filed as active, the others as inactive; ? = inconclusive; nt = no result given.
SMILES,T cruzi inh,AI-2 QS modul,HIF act,ARNT-TACC3 inh
CCOc1ccc2nc(NC(=S)N(C)C)sc2c1,41,7,0,-2
Cc1c(Cl)ccc2sc(NC(=O)CN3C(=O)c4ccccc4C3=O)nc12,0,-95*,0,-10
CCOc1ccc(NC(=O)CCn2ccnc2)cc1,1,18,-19,-9
CC(Oc1ccccc1)C(=O)NNC(=O)c1ccccn1 (centres undefined),3,30,0,51*
CCOC(=O)Nc1ccc2c(c1)Nc1ccccc1S2,63*,-1,0,10
COc1cc2c(cc1OC)-c1cc(Nc3ccc(N(C)C)cc3)nc(=O)n1CC2,2,14,1,45*
Cc1ccc(-c2csc(NC(=O)CSc3nc4ccccc4c(=O)n3CCCN(C)C)n2)cc1,29,4,2,-18
Cc1noc(C)c1S(=O)(=O)N(C)C[C@@H]1Oc2ccc(NC(=O)Cc3ccccc3)cc2CC(=O)N([C@H](C)CO)C[C@H]1C,nt,nt,nt,-11
C/C(=N\OCc1nc2ccccc2c(=O)n1/N=C/c1cc([N+](=O)[O-])ccc1O)c1ccccc1,21,-20,10*,-2
CC(C)(C)OC(=O)N/N=C\c1ccc([N+](=O)[O-])s1,57*,8,0,5
CCOC(=O)c1sc2ncnc(N3CCN(C(=O)OCC)CC3)c2c1C,14,23,0,-3
CC(C)CN=CC1=C(O)c2ccccc2C1=O,-4,12,2,0
O=[N+]([O-])c1nn(-c2ccccc2)n(O)c1=NCCc1ccccc1,58*,38,2,-4
COc1ccc(-c2cc(C(F)F)n3ncc(C(=O)N4CCCCC4)c3n2)cc1,89*,25,0,-10
COc1cc2c(cc1OC)C(C)N(S(=O)(=O)c1ccc(Cl)nc1)CC2 (centres undefined),0,8,16*,-1
CC(C)c1ccc2c(c1)C1(NN=C(c3ccccc3)S1)C(=O)N2 (centres undefined),66*,-91*,4,50*
O=C(O)c1ccc(N/N=C/c2cccc(F)c2)cc1,-14,-79*,1,1
CCN(CC(O)CON=C1c2ccccc2-c2ccccc21)S(=O)(=O)c1ccc(Cl)cc1 (centres undefined),62*,5,nt,-1
Cc1ccc(Nc2ccccc2)cc1,-3,15,-2,-98
Cc1ccc(S(=O)(=O)N(C)C[C@H]2Oc3ccc(NC(=O)NC4CCCCC4)cc3CC(=O)N([C@@H](C)CO)C[C@H]2C)cc1,nt,nt,nt,1
C[C@H]1CN([C@@H](C)CO)C(=O)c2cc(NC(=O)Nc3ccccc3)ccc2O[C@H]1CN(C)S(=O)(=O)c1ccc(F)cc1,nt,nt,nt,-12
CCN1[C@@H]2c3ccc(-c4ccccc4F)c(=O)n3C[C@H]1[C@H](CO)[C@H]2C(=O)N1CCCCC1,nt,nt,nt,-13
CC(=O)c1cccc(NC(=O)c2ccc([N+](=O)[O-])o2)c1,21,?,3,-7
COc1ccc(/C=C2\SC(=S)N(CCCC(=O)N3CCN(C)CC3)C2=O)cc1,60*,nt,0,24
Cc1ccc2nc(NNC(=O)c3ccc4c(c3)OCCO4)sc2c1,-6,-58,0,-2
SMILES,T cruzi inh,AI-2 QS modul,HIF act,ARNT-TACC3 inh
O=c1c2c3c(sc2n(CCN2CCCCC2)c(=O)n1Cc1ccco1)CCCCC3,63*,0,-1,15
COc1cc2c(cc1OC)C(c1ccccc1)N(S(C)(=O)=O)CC2 (centres undefined),8,23,28*,-8
CC(C)NC(=O)N(C)C[C@@H]1OCCCC[C@H](C)Oc2ccc(NS(=O)(=O)c3cccs3)cc2C(=O)N([C@H](C)CO)C[C@@H]1C,nt,nt,nt,-10
Cc1cccc(NC(=O)CN2C(=O)COc3ccc(Cl)cc32)c1,11,2,-1,nt
O=c1[nH]c(=S)[nH]c2nc(-c3ccccc3)cnc12,2,23,1,1
O=C1CSC(=S)N1/N=C/c1cccnc1,-27,29,-1,39*
O=C(NCc1ccco1)C(c1ccccc1F)N(Cc1cccnc1)C(=O)Cn1nnc2ccccc21 (centres undefined),66*,15,0,0
CC1(C)CC2CC(C)(CN2C(=O)COC(=O)c2cc(Cl)cc(Cl)c2N)C1 (centres undefined),40,4,0,14*
Cc1cc(C)cc(Oc2ncnc3c2ncn3Cc2c(Cl)cccc2Cl)c1,60*,20,0,3
COc1ccccc1/C=C/C(=O)OCCCN(C)C,66*,23,0,nt
CC(C)NC(=O)N[C@@H]1CC[C@@H](CCNS(=O)(=O)c2ccc(F)cc2)O[C@@H]1CO,nt,nt,nt,-5
CC1=C(C(=O)N2CCCCC2)C2(CCC(C)CC2)OC1=O (centres undefined),-6,14,0,-6
COc1ccc(-n2c(-c3ccc(Br)cc3)c[n+]3c2CCc2ccccc2-3)cc1,60*,16,1,3
COc1cccc(/C=N/Nc2cc(Cl)nc(C)n2)c1O,-3,9,3,nt
CC1(C)Cc2c(sc3ncnc(NN)c23)CO1,-1,-8,-1,47*
COc1ccc(NC(=S)N=Nc2c(O)[nH]c3ccccc23)cc1,48,34,2,-1
O=C(Nc1ccc(Cl)c(Cl)c1)N[C@H]1CC[C@@H](CCn2cc(C3CCCCC3)nn2)O[C@@H]1CO,nt,nt,nt,3
Cc1ccccc1C(=O)Nn1cnc2ccccc2c1=O,-12,7,2,-5
Cc1cc(NC(=O)C(Cl)c2ccccc2)no1 (centres undefined),-4,-86*,-9,3
Oc1cccnc1CCc1ccccc1,7,11,0,-7
COc1ccc(CCNCc2ccc(OCc3ccc(Cl)nc3)c(OC)c2)cc1OC,57*,5,0,4
O=C(COC(=O)c1ccc(F)cc1F)NCCNC(=O)COC(=O)c1ccc(F)cc1F,-6,19,0,-6
C=CCOC(=O)C(C#N)c1nc2ccccc2nc1N1CCN(Cc2ccc3c(c2)OCO3)CC1 (centres undefined),57*,21,-1,11
CC(=O)Nc1ccc(NC(=O)/C=C/c2ccc3c(c2)OCO3)cc1,-11,8,1,-12
CN1[C@@H]2Cn3c(ccc(-c4ccncc4)c3=O)[C@H]1[C@@H](C(=O)NC1CCCCC1)[C@@H]2CO,nt,nt,nt,31
Cc1cccc(Nc2n[nH]c(C)c2[N+](=O)[O-])c1,-1,10,4,-2
C=C(C)COc1ccc(-c2nc(N)nc(C(F)(F)F)c2-c2ccc(OC)cc2)c(O)c1,56*,11,0,4
Cc1nnc(NC(=O)c2ccc(S(=O)(=O)N3CC(C)OC(C)C3)cc2)o1 (centres undefined),-6,3,0,64*
COc1cccc(CNC(=O)COC(=O)c2ccc(Cl)s2)c1,nt,nt,nt,-5
